A selection: hits, their analogues and other compounds. The true share with any hit is near 2%.
HKDC1 inh = HKDC1 hexokinase inhibitors, primary screen, biochemical, fluorescence, uHTS; Q2TB90; recombinant HKDC1, G6PDH/diaphorase resazurin coupled fluorescence; inhibition, % at 20 µM; 340,000 compounds, 0.16% hits;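 active = inhibition above about 35% when tested at 20 µM, limit read from the data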;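 note: plate controls were DMSO wells with enzyme for no effect and DMSO wells lacking enzyme for full effect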
Target sequence (Q2TB90 whole entry, looked up): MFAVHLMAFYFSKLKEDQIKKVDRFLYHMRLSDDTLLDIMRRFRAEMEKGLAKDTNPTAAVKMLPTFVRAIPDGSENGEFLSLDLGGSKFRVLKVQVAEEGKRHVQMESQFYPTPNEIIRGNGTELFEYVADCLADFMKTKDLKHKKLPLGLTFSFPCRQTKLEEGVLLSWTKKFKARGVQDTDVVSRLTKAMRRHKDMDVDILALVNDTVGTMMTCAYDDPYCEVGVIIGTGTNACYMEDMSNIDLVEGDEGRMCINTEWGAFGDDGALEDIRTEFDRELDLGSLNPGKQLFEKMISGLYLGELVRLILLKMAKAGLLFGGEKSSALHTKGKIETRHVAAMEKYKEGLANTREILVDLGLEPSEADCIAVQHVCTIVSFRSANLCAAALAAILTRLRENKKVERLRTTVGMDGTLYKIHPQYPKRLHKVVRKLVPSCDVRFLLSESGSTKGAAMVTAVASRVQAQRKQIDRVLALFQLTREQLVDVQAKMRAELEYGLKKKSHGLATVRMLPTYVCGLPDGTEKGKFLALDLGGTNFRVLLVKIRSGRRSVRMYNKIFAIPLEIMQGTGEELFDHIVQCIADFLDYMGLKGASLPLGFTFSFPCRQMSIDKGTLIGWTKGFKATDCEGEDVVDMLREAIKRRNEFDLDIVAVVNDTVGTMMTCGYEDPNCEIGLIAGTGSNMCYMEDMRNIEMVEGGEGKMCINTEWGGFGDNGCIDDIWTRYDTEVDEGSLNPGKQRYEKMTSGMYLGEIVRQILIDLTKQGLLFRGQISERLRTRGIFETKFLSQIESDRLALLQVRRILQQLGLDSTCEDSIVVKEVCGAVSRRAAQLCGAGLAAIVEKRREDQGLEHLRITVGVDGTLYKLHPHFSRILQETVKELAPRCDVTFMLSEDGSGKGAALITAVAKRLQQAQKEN
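Test system: Recombinant HKDC1 (HK5) hexokinase enzyme, produced in-house | Input: HKDC1 at 5 µg/mL | Buffer or medium: Tris pH 8.0 buffer with MgCl2, Tween-20, BSA, BME | Schedule: 90 min reaction incubation at room temperature, dark | Technique: Resazurin-to-resorufin fluorescence via G6PDH and diaphorase coupling, 525/613 nm | Controls: DMSO wells with and without enzyme mix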
IMP-1 inh-1 = IMP-1 metallo-beta-lactamase inhibitors, primary screen, biochemical, epi-absorbance readout, Pseudomonas aeruginosa enzyme | 290,000 compounds, 0.45% hits | AID 1556, 2009 | metallo-beta-lactamase IMP-1 (Pseudomonas aeruginosa) | inhibition, % at 5.6 µM | purified IMP-1, nitrocefin hydrolysis, epi-absorbance fluorescence;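 active = inhibition above the mean plus 3 SD of all compounds in the same screening run, cut at about 4.5% in these data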;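 note: 0% = IMP-1 with DMSO and 100% = DMSO wells lacking enzyme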
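System: Purified recombinant IMP-1 metallo-beta-lactamase enzyme | Measured by: Fluorescence quenching readout, ex 480/em 530 nm | Replication: Singlicate | Incubation: 15 min preincubation plus 25 min reaction at 25 °C | Evaluation: Percent inhibition from optical density relative to buffer-blank wells | Benchmarks: DMSO with and without IMP-1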
ATG4B inh = ATG4B protease inhibitors, primary screen, biochemical, fluorescence, uHTS; Cysteine protease ATG4B (Homo sapiens), Q9Y4P1; ATG4B cleavage of LC3-PLA2, NBD-HPC fluorescence, 1 h; inhibition, % at 8.33 µM; 340,000 compounds, 0.51% hits; AID 504462, 2011; in the data active = inhibition above about 40%
beta cell repl = inducers of MIN6 beta-cell proliferation, primary screen, ATP luminescence, uHTS; MIN6 cells proliferation, ATPlite luminescence, 48 h; cells starved in 0.2% serum; 100% = growth in 10% serum; proliferation, % at 10 µM; 330,000 compounds, 0.29% hits; AID 2380, 2010;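 active = compounds whose signal lies at least 3.5 SD above the mean of all wells on their plate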;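 note: 0% = DMSO-treated cells in low-serum medium and 100% = 10% serum control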
PvdQ acylase = P. aeruginosa PvdQ acylase inhibitors, primary screen, biochemical, fluorescence, plate reader and imaging, single point | PvdQ acylase [Pseudomonas aeruginosa LESB58] | inhibition, % at 10 µM | 340,000 compounds, 0.063% hits | AID 488965, 2010 | purified PvdQ acylase; in the data active = inhibition above about 30%, passing the limit was not always enough;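 note: 0% = vehicle neutral wells and 100% = reference inhibitor wells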
VIM-2 inh = VIM-2 metallo-beta-lactamase inhibitors, primary screen, biochemical, epi-absorbance readout, Pseudomonas aeruginosa enzyme; inhibition, % at 5.6 µM; 290,000 compounds, 0.89% hits; purified VIM-2, nitrocefin hydrolysis, epi-absorbance fluorescence; AID 1527, 2009;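 active = inhibition above the mean of all tested compounds plus 3 SD, cutoff set per screening run, cut at about 7.5% in these data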;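 note: red hydrolysis product quenches plate fluorescence so inhibitors raise well fluorescence; 0% = enzyme with DMSO and 100% = DMSO without enzyme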
IMP-1 inh-2 = IMP-1 metallo-beta-lactamase inhibitors, confirmation, selectivity assay for selective VIM-2 inhibitor project, biochemical, epi-absorbance readout, triplicate | shares compounds with VIM-2 inh | purified IMP-1, nitrocefin hydrolysis, epi-absorbance fluorescence | inhibition, % at 5.6 µM | 1,300 tested, under 10 active; call rule not given here;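 note: 0% = enzyme with vehicle and 100% = vehicle without enzyme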
VIM-2 FRET ctr = VIM-2 inhibitors in FRET format, confirmation, artefact control for selective VIM-2 inhibitor project, biochemical, epi-absorbance artifact exclusion; shares compounds with VIM-2 inh; purified VIM-2, CCF2 FRET substrate hydrolysis; inhibition, % at 5.6 µM; AID 1857, 2009; 1,300 compounds, 23% hits;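 active = inhibition above the mean of all tested compounds plus 3 SD, cut at about 19% in these data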;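 note: 0% = VIM-2 plus DMSO and 100% = no enzyme wells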
TEM-1 counter = TEM-1 serine beta-lactamase inhibitors, counter-screen for VIM-2 inhibitor project, biochemical, epi-absorbance, HTS; shares compounds with VIM-2 inh; Purified TEM-1, nitrocefin hydrolysis, epi-absorbance fluorescence; AID 1866, 2009; 1,300 compounds, 3% hits; inhibition, % at 5.6 µM;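 active = inhibition above that campaign's mean inhibition plus 3 SD, cut at about 0.46% in these data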;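 note: 0% = TEM-1 with DMSO and 100% = TEM-1 with 100 µM potassium clavulanate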
VIM-2 confirm 2 = VIM-2 metallo-beta-lactamase inhibitors, confirmation, biochemical, epi-absorbance, hits shared with IMP-1 screen. purified VIM-2, nitrocefin hydrolysis. shares compounds with VIM-2 inh. AID 2187, 2009. 1,300 compounds, 96% hits. inhibition, % at 5.6 µM;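 active = inhibition of the VIM-2 beta-lactamase enzyme above about 11% from the earlier first-round screen, limit read from the data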;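 note: 0% = VIM-2 with DMSO and 100% = buffer wells without enzyme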
* = called active by the depositor; x = not tested or not shown.

SMILES | HKDC1 inh | IMP-1 inh-1 | ATG4B inh | beta cell repl | PvdQ acylase | VIM-2 inh | IMP-1 inh-2 | VIM-2 FRET ctr | TEM-1 counter | VIM-2 confirm 2
Cc1c(Cl)cnc(NC(=O)COC(=O)c2cccc(S(=O)(=O)N3c4ccccc4CC3C)c2)c1Cl (stereo not drawn) | 2 | -1 | 0 | -2 | -1 | 0 | x | x | x | x
CCOC(=O)c1[nH]c(C(=O)O)c(CCC(=O)OC)c1C | 9 | 1 | 0 | 1 | 2 | 22* | 1 | 49* | -5 | 32*
Cn1c(=O)[nH]c(=O)c2c1nc(N)n2Cc1ccccc1 | -6 | -3 | -9 | -3 | 10 | -1 | x | x | x | x
CN(CC(=O)Nc1ccccc1Cl)C(=O)c1ccc(COc2ccccc2)cc1 | 0 | x | -3 | -2 | -11 | x | x | x | x | x
CC(O)CNc1ccc(-c2n[nH]c(=O)c3ccccc23)cc1[N+](=O)[O-] (stereo not drawn) | 0 | -3 | -1 | -1 | 3 | 20* | -3 | -3 | -7 | 34*
Cc1cc2nc(N=C(N)N)nc(C)c2cc1C | -7 | -2 | -7 | x | 13 | 17* | -4 | 0 | -5 | 26*
CC1(C)O[C@@H]2[C@H](O1)[C@@H](CO)O[C@H]2n1ccc(=O)[nH]c1=O | -2 | x | 7 | -2 | -1 | x | x | x | x | x
O=C(CSc1nnc(NC(=O)c2ccccc2[N+](=O)[O-])s1)NCc1ccco1 | 6 | -2 | -9 | -4 | 5 | 41* | -3 | 64* | -7 | 46*
Cc1cc(/C=C2/C(=N)N3C(=NC2=O)SN=C3S(C)(=O)=O)c(C)n1-c1ccc(F)cc1 | 20 | -4 | 4 | -4 | -7 | -6 | x | x | x | x
CC(=O)N1CN(CCCn2ccnc2)Cc2c1sc1c2CCCC1 | -4 | -5 | -7 | -1 | -13 | 26* | -2 | -8 | -5 | 46*
O=C(OCC(=O)N1N=C(c2ccc(Cl)cc2)CC1c1ccco1)c1cccnc1 (stereo not drawn) | 3 | x | 3 | -4 | 8 | x | x | x | x | x
Cc1cc(C)cc(Nc2c3c(nc4ncnn24)CCC3)c1 | 8 | -3 | 4 | 4 | -4 | 32* | -2 | 0 | -6 | 48*
CCCN(CCC)CCCNc1ccc2nnc(-c3ccc(F)cc3)n2n1 | -4 | -3 | -5 | 0 | 8 | 18* | -3 | 0 | -6 | 22*
CCCCOc1ccc2c(C)cc(=O)oc2c1OCCCC | 1 | -2 | 9 | 1 | -11 | -2 | x | x | x | x
Fc1ccc(-c2ccc(/C=N\n3cnnc3)o2)cc1Cl | -2 | -3 | -2 | -2 | -7 | 45* | -4 | -4 | -5 | 57*
Cc1noc(C)c1C(=O)NNc1cc(Cl)ccc1Cl | -1 | -3 | 4 | -3 | 1 | 0 | x | x | x | x
COC(=O)c1c(NC(=O)COC(=O)c2ccc(O)cc2)sc2c1CCCCC2 | -5 | -2 | -2 | -6 | -8 | 1 | x | x | x | x
CC(O/N=C(\N)c1ccccc1)C(=O)Nc1cccc(C(F)(F)F)c1 (stereo not drawn) | -2 | x | -5 | -1 | -18 | x | x | x | x | x
COc1ccc(/C=C(/NC(=O)c2ccccc2)C(=O)N2CCOCC2)cc1OC | 0 | -2 | 11 | -2 | -11 | -4 | x | x | x | x
Cc1c(OCC(=O)Nc2cccnc2)ccc2c3c(c(=O)oc12)CCC3 | 10 | -2 | -15 | 0 | -8 | 24* | -4 | -1 | -16 | 35*
CCOC(=O)C(C)Sc1nc(-c2ccccn2)ncc1OC (stereo not drawn) | -8 | -4 | -1 | 0 | -17 | 35* | -3 | -20 | -6 | 43*
N#CCCn1nc(-c2ccccc2)c2ccccc2c1=O | 1 | 1 | -6 | -3 | -4 | 1 | x | x | x | x
O=C(c1ccc(Br)o1)N1CCN(c2ccc3nnc(-c4ccccc4)n3n2)CC1 | 6 | -2 | -17 | 1 | -3 | 16* | -3 | -2 | -2 | 24*
O=C(OCc1ccccc1)C1=[N+]([O-])OC(C(=O)OCc2ccccc2)C1c1c[nH]c2ccccc12 (stereo not drawn) | 1 | -1 | 4 | -7 | -27 | 13* | -2 | -7 | 0 | 4
CCn1c(SCC(N)=O)nnc1-c1cc2c(C)nn(-c3ccccc3)c2s1 | -4 | -5 | 3 | 3 | -13 | 15* | -3 | 9 | -6 | 27*
SMILES | HKDC1 inh | IMP-1 inh-1 | ATG4B inh | beta cell repl | PvdQ acylase | VIM-2 inh | IMP-1 inh-2 | VIM-2 FRET ctr | TEM-1 counter | VIM-2 confirm 2
Cc1cc(NCCCOC(C)C)n2c(nc3ccccc32)c1C#N | 7 | 0 | 3 | -1 | -31 | 30* | -3 | -15 | -6 | 37*
COc1ccccc1C(=O)N/N=C(\C)c1ccc(NC(=O)C2CC2)cc1 | -5 | 0 | -12 | 0 | 12 | -3 | x | x | x | x
CC(C)NC(=O)C(=O)c1cn(C)c2ccccc12 | -3 | 0 | 0 | 1 | -7 | -1 | x | x | x | x
O=C(O)c1ccccc1Sc1ncnc2sc3c(c12)CCC3 | -3 | -2 | 6 | 5 | -21 | 29* | -4 | 61* | -6 | 37*
Cc1c(OC(C)C(=O)NCC2CCC(C(=O)O)CC2)ccc2c3c(c(=O)oc12)CCCC3 (stereo not drawn) | -3 | -4 | 6 | 0 | -16 | -2 | x | x | x | x
Cc1c(C)c2ccc(OCC(=O)N3CCC[C@@H]3C(=O)O)c(C)c2oc1=O | 2 | -4 | 4 | 1 | -8 | 41* | -3 | 64* | -11 | 48*
CN(C)S(=O)(=O)c1cccc(NC(=S)NN=C(Cc2ccccc2)Cc2ccccc2)c1 | -22 | -4 | 3 | 0 | -4 | 15* | -4 | 1 | -8 | 4

High-throughput results deposited in PubChem BioAssay by several laboratories.
